Laboratory results from ChEMBL document CHEMBL1141651, “Discovery of a potent, selective, and orally active proteasome inhibitor for the treatment of cancer” (J Med Chem, 2008).

Tests used:
[1] = target: Matrilysin (Homo sapiens) (UniProt P09237); experiment: Inhibition of human MMP7 at 10 uM
[2] = target: Cytochrome P450 3A4 (Homo sapiens, UniProt P08684); experiment: Inhibition of human recombinant CYP3A4; assay type: ADME
[3] = target: Chymase (Homo sapiens, UniProt P23946); experiment: Inhibition of human chymase
Chain of Chymase (P23946 whole entry): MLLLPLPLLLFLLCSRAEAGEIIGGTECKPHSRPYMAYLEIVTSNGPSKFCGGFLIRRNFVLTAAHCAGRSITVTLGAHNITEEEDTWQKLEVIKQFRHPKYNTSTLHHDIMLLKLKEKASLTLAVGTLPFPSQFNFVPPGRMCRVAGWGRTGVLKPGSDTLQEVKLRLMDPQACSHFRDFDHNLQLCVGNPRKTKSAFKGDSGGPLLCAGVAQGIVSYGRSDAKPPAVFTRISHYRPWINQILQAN

[4] = Inhibition of bacterial prolyl oligopeptidase at 10 uM
[5] = target: Caspase-3 (Homo sapiens) (UniProt P42574); experiment: Inhibition of human caspase 3 at 10 uM
[6] = target: Cytochrome P450 2D6 (Homo sapiens, UniProt P10635); experiment: Inhibition of human recombinant CYP2D6 upto 30 uM; assay type: ADME; conditions: recombinant enzyme
Chain of Cytochrome P450 2D6 (P10635 whole entry, canonical isoform): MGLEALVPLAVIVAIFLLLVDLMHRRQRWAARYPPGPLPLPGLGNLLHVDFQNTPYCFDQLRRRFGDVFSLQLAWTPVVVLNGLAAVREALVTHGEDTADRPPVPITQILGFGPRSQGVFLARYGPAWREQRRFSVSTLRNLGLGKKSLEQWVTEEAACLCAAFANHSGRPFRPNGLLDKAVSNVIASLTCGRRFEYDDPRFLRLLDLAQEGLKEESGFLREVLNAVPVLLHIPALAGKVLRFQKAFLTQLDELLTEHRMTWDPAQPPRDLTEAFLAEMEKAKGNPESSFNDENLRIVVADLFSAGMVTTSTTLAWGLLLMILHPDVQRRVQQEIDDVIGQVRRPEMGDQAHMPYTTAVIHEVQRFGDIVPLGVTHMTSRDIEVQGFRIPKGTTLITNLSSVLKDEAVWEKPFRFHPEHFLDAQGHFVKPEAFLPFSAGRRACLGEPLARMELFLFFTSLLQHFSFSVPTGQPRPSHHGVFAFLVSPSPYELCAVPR
Outline: (§1)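 Recombinant human P-450 isoforms (1A2, 2C9, 2C19, 2D6) with fluorescent P-450 substrates; tested at concentrations up to 30 µM to gauge inhibition.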

[7] = target: Cytochrome P450 2C9 (Homo sapiens, UniProt P11712); experiment: Inhibition of human recombinant CYP2C9 upto 30 uM; assay type: ADME; conditions: recombinant enzyme; outline: as §1
Chain of Cytochrome P450 2C9 (P11712 whole entry): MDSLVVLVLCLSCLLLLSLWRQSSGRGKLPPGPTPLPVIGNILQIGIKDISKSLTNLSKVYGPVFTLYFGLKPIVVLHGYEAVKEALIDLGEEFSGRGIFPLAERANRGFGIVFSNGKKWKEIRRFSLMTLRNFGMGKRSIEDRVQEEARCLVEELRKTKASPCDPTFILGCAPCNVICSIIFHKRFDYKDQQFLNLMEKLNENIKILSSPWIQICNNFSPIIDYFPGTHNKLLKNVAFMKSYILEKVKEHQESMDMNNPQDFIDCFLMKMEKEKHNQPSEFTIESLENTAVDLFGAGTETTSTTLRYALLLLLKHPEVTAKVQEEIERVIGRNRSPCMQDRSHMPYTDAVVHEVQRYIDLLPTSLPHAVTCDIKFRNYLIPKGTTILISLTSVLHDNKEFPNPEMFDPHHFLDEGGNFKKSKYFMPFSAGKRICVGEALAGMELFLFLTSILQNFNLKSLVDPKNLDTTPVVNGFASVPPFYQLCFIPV

[8] = target: Cathepsin S (Homo sapiens) (UniProt P25774); experiment: Inhibition of human cathepsin S at 10 uM
[9] = target: Neutrophil elastase (Homo sapiens) (UniProt P08246); experiment: Inhibition of human neutrophil elastase 2 at 10 uM
Chain of Neutrophil elastase (Homo sapiens) (P08246 whole entry): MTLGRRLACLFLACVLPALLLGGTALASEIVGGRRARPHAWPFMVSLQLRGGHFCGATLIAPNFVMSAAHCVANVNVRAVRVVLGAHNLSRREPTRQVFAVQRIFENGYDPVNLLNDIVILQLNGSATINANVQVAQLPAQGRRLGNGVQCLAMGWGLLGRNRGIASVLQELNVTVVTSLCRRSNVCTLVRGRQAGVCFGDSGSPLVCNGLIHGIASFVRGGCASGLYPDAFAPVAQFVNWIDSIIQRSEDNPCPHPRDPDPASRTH

[10] = target: Neprilysin (Homo sapiens) (UniProt P08473); experiment: Inhibition of human NEP at 10 uM
[11] = Inhibition of chymotrypsin-like activity of human 20S proteasome in Molt4 cells; assay type: cell-based; conditions: molt-4
Outline: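 Intact human leukemia Molt-4 cells were given the cell-permeable fluorogenic chymotrypsin-like substrate MeOSuc-FLF-AFC, so the read-out also reflects inhibitor cell permeability. Potency is reported as EC50.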

[12] = target: Procathepsin L (Homo sapiens) (UniProt P07711); experiment: Inhibition of human cathepsin L at 10 uM
Chain of Procathepsin L (Homo sapiens) (P07711 114-333 limits assumed): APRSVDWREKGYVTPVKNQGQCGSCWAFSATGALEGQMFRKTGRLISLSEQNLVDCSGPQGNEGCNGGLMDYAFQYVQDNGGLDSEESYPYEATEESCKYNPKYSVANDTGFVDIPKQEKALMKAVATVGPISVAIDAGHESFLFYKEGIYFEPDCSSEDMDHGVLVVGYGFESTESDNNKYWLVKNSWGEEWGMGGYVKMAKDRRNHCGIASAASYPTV

[13] = target: Cathepsin G (Homo sapiens) (UniProt P08311); experiment: Inhibition of human cathepsin G at 10 uM
Chain of Cathepsin G (Homo sapiens) (P08311 whole entry): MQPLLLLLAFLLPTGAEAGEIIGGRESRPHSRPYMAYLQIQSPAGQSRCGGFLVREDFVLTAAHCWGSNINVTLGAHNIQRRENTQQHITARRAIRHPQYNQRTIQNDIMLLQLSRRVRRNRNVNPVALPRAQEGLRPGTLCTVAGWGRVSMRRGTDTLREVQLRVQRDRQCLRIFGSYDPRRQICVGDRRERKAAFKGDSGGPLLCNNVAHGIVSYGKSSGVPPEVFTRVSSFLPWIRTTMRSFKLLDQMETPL

[14] = target: Neutrophil elastase (Homo sapiens, UniProt P08246); experiment: Inhibition of human neutrophil elastase 2
Chain of Neutrophil elastase (P08246 whole entry): as the sequence (P08246 whole entry) above

[15] = Oral bioavailability in Sprague-Dawley rat at 0.8 mg/kg; assay type: ADME, organism-based; conditions: in vivo
Outline: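 Female Sprague-Dawley rats given a single iv dose (0.2 mg/kg) and a single oral dose (0.8 mg/kg). Plasma AUC0-∞ was determined, and absolute oral bioavailability F (%) was derived by comparing oral with iv exposure.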

[16] = test system: A2780; experiment: Cytotoxicity against human A2780 cells; assay type: functional, cell-based
Outline: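 Antiproliferative activity was measured in A2780 ovarian carcinoma cells with a standard colorimetric assay of cell proliferation and viability. Results are expressed as IC50.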

[17] = target: Endothelin-converting enzyme 1 (Homo sapiens) (UniProt P42892); experiment: Inhibition of human ECE1 at 10 uM
Chain of Endothelin-converting enzyme 1 (Homo sapiens) (P42892 whole entry): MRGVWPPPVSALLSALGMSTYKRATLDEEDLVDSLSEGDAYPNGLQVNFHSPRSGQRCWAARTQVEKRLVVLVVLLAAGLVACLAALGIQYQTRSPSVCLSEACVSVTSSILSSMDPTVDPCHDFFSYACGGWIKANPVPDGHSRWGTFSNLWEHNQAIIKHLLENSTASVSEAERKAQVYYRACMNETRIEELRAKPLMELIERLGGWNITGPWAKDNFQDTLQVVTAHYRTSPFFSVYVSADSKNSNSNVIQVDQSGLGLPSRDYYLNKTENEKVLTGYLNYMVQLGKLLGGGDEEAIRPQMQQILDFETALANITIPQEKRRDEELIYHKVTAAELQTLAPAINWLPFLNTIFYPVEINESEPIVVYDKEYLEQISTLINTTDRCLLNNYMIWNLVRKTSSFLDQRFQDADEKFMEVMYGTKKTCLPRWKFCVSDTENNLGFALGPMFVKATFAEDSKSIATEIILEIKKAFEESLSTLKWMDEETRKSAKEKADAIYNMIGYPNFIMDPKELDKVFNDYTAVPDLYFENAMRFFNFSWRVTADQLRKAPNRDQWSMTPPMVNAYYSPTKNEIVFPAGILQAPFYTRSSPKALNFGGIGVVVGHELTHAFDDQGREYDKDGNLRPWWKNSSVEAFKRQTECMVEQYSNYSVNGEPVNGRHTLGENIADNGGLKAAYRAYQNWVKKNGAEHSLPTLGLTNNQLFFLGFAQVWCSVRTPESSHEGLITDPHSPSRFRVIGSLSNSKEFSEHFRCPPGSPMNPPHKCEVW

[18] = species: Sus scrofa; experiment: Inhibition of pig pancreatic elastase 1 at 10 uM
[19] = Inhibition of bovine alpha chymotrypsin; parameters: species or system Bos taurus
[20] = Protein binding in mouse plasma; assay type: ADME, cell-free; conditions: read-out: PPB (converted)
[21] = target: Cathepsin Z (Homo sapiens) (UniProt Q9UBR2); experiment: Inhibition of human cathepsin Z at 10 uM
Chain of Cathepsin Z (Homo sapiens) (Q9UBR2 whole entry): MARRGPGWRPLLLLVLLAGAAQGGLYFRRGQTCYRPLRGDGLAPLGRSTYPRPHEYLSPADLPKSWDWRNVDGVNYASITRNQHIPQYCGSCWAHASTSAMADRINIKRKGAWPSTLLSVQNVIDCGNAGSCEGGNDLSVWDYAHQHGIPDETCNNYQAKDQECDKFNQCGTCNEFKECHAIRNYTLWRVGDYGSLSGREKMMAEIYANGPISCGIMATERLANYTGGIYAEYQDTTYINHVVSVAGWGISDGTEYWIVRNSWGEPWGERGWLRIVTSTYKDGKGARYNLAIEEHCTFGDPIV

[22] = target: Cathepsin B (Homo sapiens) (UniProt P07858); experiment: Inhibition of human cathepsin B at 10 uM
[23] = Metabolic stability in mouse liver microsomes; assay type: ADME, Microsome
[24] = Protein binding in rat plasma; assay type: ADME, cell-free; conditions: read-out: PPB (converted)
[25] = Metabolic stability in dog liver microsomes; assay type: ADME, Canis lupus familiaris, Microsome
[26] = Volume of distribution at steady state in Sprague-Dawley rat at 0.2 mg/kg, iv; assay type: ADME, organism-based; parameters: dose 0.2 mg/kg, route intravenous; conditions: in vivo, read-out: Vdss
Outline: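 Single-dose pharmacokinetics after iv or oral administration in female Sprague–Dawley rats and in CD-1 mice; plasma exposure (AUC0–∞) used to derive steady-state volume of distribution, clearance, terminal half-life and absolute oral bioavailability.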

[27] = target: Cathepsin D (Homo sapiens) (UniProt P07339); experiment: Inhibition of human cathepsin D at 10 uM
Chain of Cathepsin D (Homo sapiens) (P07339 65-162 limits assumed): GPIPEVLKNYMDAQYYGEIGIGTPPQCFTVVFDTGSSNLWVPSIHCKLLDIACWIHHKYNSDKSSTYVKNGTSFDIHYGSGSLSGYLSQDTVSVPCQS
Chain of Cathepsin D (Homo sapiens) (P07339 169-412 limits assumed): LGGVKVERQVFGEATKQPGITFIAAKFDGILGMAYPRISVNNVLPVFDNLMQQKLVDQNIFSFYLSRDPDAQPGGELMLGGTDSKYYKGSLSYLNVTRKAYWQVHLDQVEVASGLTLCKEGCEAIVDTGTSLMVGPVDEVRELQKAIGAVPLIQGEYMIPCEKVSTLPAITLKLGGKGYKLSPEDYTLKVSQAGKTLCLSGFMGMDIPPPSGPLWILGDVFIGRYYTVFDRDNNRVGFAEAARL

[28] = target: Dipeptidyl peptidase 4 (Homo sapiens) (UniProt P27487); experiment: Inhibition of human DPP4 at 10 uM
Chain of Dipeptidyl peptidase 4 (Homo sapiens) (P27487 whole entry, looked up): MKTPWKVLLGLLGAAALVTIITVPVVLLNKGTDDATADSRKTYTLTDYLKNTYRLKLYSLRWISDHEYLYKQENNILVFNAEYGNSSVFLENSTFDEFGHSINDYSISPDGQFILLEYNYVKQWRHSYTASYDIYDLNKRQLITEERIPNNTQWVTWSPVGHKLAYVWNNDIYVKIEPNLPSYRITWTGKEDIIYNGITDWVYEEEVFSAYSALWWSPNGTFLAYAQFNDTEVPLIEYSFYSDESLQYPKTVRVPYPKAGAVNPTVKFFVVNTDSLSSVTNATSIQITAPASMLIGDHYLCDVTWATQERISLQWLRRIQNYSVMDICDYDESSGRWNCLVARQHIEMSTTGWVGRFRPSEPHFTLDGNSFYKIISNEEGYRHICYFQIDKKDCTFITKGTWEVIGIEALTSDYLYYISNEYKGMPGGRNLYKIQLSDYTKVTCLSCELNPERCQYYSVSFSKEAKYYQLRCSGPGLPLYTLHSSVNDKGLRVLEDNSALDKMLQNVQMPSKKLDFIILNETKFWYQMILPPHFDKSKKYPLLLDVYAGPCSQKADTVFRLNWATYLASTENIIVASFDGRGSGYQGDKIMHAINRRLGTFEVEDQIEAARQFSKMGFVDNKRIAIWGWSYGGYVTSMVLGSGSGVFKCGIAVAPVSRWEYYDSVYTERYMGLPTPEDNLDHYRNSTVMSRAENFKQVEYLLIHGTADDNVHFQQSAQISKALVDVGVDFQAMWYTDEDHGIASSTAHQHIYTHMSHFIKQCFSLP

[29] = AUC (0 to infinity) in CD1 mouse at 10 mg/kg, po; assay type: ADME, organism-based; parameters: time infinity, dose 10 mg/kg, route oral; conditions: plasma
Outline: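 CD-1 mice received a single dose by the iv or oral route. AUC from 0 to infinity was reported with terminal half-life, Vss, clearance and absolute oral bioavailability.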

[30] = Half life in CD1 mouse at 10 mg/kg, po; assay type: ADME, organism-based; parameters: dose 10 mg/kg, route oral; conditions: in vivo
Outline: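 Female Sprague–Dawley rats and CD-1 mice each received a single iv or oral (po) dose. Terminal half-life and systemic clearance were estimated from plasma exposure over time, alongside AUC0→∞, Vss and absolute oral bioavailability.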

Chain of Cytochrome P450 3A4 (P08684 whole entry): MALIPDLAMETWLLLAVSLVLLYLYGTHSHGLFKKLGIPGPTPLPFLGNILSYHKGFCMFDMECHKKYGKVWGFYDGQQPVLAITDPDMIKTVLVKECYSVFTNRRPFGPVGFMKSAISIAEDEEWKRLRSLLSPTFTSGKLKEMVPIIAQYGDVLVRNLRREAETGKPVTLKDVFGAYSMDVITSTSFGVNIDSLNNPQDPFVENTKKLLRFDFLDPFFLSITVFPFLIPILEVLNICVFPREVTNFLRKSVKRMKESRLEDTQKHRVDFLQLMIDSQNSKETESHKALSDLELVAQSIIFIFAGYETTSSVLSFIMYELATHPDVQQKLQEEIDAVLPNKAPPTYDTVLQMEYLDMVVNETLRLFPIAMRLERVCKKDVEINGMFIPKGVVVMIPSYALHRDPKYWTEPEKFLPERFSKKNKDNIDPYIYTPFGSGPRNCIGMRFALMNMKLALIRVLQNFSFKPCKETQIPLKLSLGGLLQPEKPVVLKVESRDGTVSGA

inhibition [1]: -3%
IC50 [2]: 3500 nM
IC50 [3]: 3530 nM
inhibition [4]: 13%
inhibition [5]: 2%
Activity [6]: Not Active
Activity [7]: Not Active
inhibition [8]: 12%
inhibition [9]: 72%
inhibition [10]: 12%
EC50 [11]: 13.5 nM
inhibition [12]: 27%
inhibition [13]: 86%
IC50 [14]: 3550 nM
bioavailability [15]: 54%
inhibition [17]: 21%
inhibition [18]: -6%
IC50 [19]: 1500 nM
fraction unbound [20]: 0.001
inhibition [21]: 5%
inhibition [22]: 7%
half-life [23]: > 0.667 h
fraction unbound [24]: 0.001
half-life [25]: > 0.667 h
Vd [26]: 18.1 L/kg
inhibition [27]: 1%
inhibition [28]: -5%
AUC(0-inf) [29]: 2850 ng·h/mL
half-life [30]: 53 h
SMILES: CC(C)C[C@H](NC(=O)[C@@H](NC(=O)c1cccc(-c2ccccc2)n1)[C@@H](C)O)B(O)O [DELANZOMIB]
IC50 [16]: 13.7 nM
